# According to ChEMBL document CHEMBL1146462, “New communesin derivatives from the fungus Penicillium sp. derived from the Mediterranean sponge Axinella verrucosa” (J Nat Prod, 2004):
# Calls of active or inactive are those of the source. No cut-off for these calls is given here.
# Experiments:
# U-937 = experiment: Antiproliferative activity against human U937 cells after 48 hrs by MTT assay; assay type: functional; conditions: U-937, 48 h, read-out: ED50 (the source's name)
# In short: (§1)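 Human leukemia cell lines were tested for antiproliferative activity by MTT assay and by radioactive thymidine incorporation. Results are given as ED₅₀ in μg/mL.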
# THP-1 = experiment: Antiproliferative activity against human THP1 cells after 48 hrs by MTT assay; assay type: functional; conditions: THP-1, 48 h, read-out: ED50 (the source's name); in short: as §1
# [1] = Antiproliferative activity against human NAMALWA cells after 48 hrs by MTT assay; assay type: functional; conditions: NAMALVA, read-out: ED50 (the source's name); in short: as §1
# MOLT-3 = experiment: Antiproliferative activity against human MOLT3 cells after 48 hrs by MTT assay; assay type: functional; conditions: MOLT-3, 48 h, read-out: ED50 (the source's name); in short: as §1
# L-428 = experiment: Antiproliferative activity against human L428 cells after 48 hrs by MTT assay; assay type: functional; in short: as §1
# [2] = Antiproliferative activity against human SUP-B15 cells after 48 hrs by MTT assay; assay type: functional; conditions: SUP-B15, 48 h, read-out: ED50 (the source's name); in short: as §1
# [3] = Toxicity in Artemia salina; assay type: organism-based; conditions: in vivo
Structure (SMILES),EC50 (U-937),EC50 (THP-1),EC50 [1],EC50 (MOLT-3),Activity (L-428),EC50 [2],LC50 [3],"EC50 (L-428; L-428, 48 h, read-out: ED50 (the source's name))"
C/C=C/C=C/C(=O)N1CC[C@@]23c4ccccc4N[C@@H]4N(C=O)c5cccc6c5[C@@]42CCN([C@@H]13)[C@@H]6[C@H]1OC1(C)C [COMMUNESIN D],13.1 µg/mL,16.2 µg/mL,14.6 µg/mL,9.9 µg/mL,inactive,9 µg/mL,0.57 µg/mL,
C/C=C/C=C/C(=O)N1CC[C@@]23c4ccccc4N[C@@H]4N(C)c5cccc6c5[C@@]42CCN([C@@H]13)[C@@H]6[C@H]1OC1(C)C [COMMUNESIN B],10.4 µg/mL,11.4 µg/mL,9.9 µg/mL,8.1 µg/mL,,7.2 µg/mL,0.3 µg/mL,> 20 µg/mL
C/C=C/C=C/C(=O)N1CC[C@@]23c4ccccc4N[C@@H]4Nc5cccc6c5[C@@]42CCN([C@@H]13)[C@@H]6[C@H]1OC1(C)C [COMMUNESIN C],11.3 µg/mL,13.1 µg/mL,8.2 µg/mL,8.6 µg/mL,inactive,10.8 µg/mL,1.96 µg/mL,
